Assay outcomes: PubChem, several laboratories
Shown are actives, neighbours in structure and some others; about 2.2% of the full set was active somewhere.
PHOSPHO1 inh – PubChem AID 1565 | inhibition, % at 13.3 µM | hit rate 1.1% among 290,000 | recombinant PHOSPHO1, absorbance phosphatase assay; in the data active = inhibition above about 60%
Target sequence (Q8TCT1 whole entry, looked up): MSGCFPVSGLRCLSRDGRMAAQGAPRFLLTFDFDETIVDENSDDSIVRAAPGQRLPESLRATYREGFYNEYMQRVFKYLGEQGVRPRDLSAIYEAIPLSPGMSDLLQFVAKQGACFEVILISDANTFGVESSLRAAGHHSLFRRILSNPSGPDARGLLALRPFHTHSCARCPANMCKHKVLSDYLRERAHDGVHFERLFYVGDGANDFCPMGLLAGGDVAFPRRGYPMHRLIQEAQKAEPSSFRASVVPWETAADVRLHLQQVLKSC
PvdQ inh – P. aeruginosa PvdQ acylase inhibitors, primary screen, biochemical, fluorescence, plate reader and imaging, single point | hit rate 0.063% among 340,000 | PvdQ acylase [Pseudomonas aeruginosa LESB58] | inhibition, % at 10 µM | purified PvdQ acylase; in the data active = inhibition above about 30%, passing the limit was not always enough;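 also: 0% = vehicle neutral wells and 100% = reference inhibitor wells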
Yeast superoxide – reduction of superoxide in aged yeast, primary screen, HTS; hit rate 0.18% among 330,000; superoxide response (% of plate mean), % at 10 µM; S. cerevisiae aged cells, superoxide DHE fluorescence; stronger effect = lower value;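 active = superoxide response under a set limit, about three screen SD below normal, cut at about 65% in these data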;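 also: yeast aged for seven days with compound at 30 °C before DHE staining; 100% = average MFI of all compound-treated wells on the plate with controls excluded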
VIM-2 inhibitor – VIM-2 metallo-beta-lactamase inhibitors, primary screen, biochemical, epi-absorbance readout, Pseudomonas aeruginosa enzyme. purified VIM-2, nitrocefin hydrolysis, epi-absorbance fluorescence. inhibition, % at 5.6 µM. hit rate 0.89% among 290,000;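 active = inhibition above the mean of all tested compounds plus 3 SD, cutoff set per screening run, cut at about 7.5% in these data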;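 also: red hydrolysis product quenches plate fluorescence so inhibitors raise well fluorescence; 0% = enzyme with DMSO and 100% = DMSO without enzyme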
IMP-1 inh-1 – IMP-1 metallo-beta-lactamase inhibitors, primary screen, biochemical, epi-absorbance readout, Pseudomonas aeruginosa enzyme | metallo-beta-lactamase IMP-1 (Pseudomonas aeruginosa) | purified IMP-1, nitrocefin hydrolysis, epi-absorbance fluorescence | inhibition, % at 5.6 µM | hit rate 0.45% among 290,000;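 active = inhibition above the mean plus 3 SD of all compounds in the same screening run, cut at about 4.5% in these data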;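 also: 0% = IMP-1 with DMSO and 100% = DMSO wells lacking enzyme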
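System: purified IMP-1; amount: IMP-1 0.2 nM before substrate addition; compound: single dose, 5.6 µM; times: 25 °C, 15 min preincubation, 25 min reaction; signal: Epi-absorbance via hydrolysed-nitrocefin quenching of white-plate fluorescence, 480/530 nm, EDTA stop; benchmarks: DMSO with and without IMP-1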
IMP-1 inh-2 – IMP-1 metallo-beta-lactamase inhibitors, confirmation, selectivity assay for selective VIM-2 inhibitor project, biochemical, epi-absorbance readout, triplicate; shares compounds with VIM-2 inhibitor; purified IMP-1, nitrocefin hydrolysis, epi-absorbance fluorescence; inhibition, % at 5.6 µM; 1,300 tested, under 10 active; call rule not given here;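 also: 0% = enzyme with vehicle and 100% = vehicle without enzyme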
VIM-2 FRET ctr – VIM-2 inhibitors in FRET format, confirmation, artefact control for selective VIM-2 inhibitor project, biochemical, epi-absorbance artifact exclusion | shares compounds with VIM-2 inhibitor | purified VIM-2, CCF2 FRET substrate hydrolysis | inhibition, % at 5.6 µM | hit rate 23% among 1,300;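 active = inhibition above the mean of all tested compounds plus 3 SD, cut at about 19% in these data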;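 also: 0% = VIM-2 plus DMSO and 100% = no enzyme wells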
TEM-1 inh – TEM-1 serine beta-lactamase inhibitors, counter-screen for VIM-2 inhibitor project, biochemical, epi-absorbance, HTS; inhibition, % at 5.6 µM; hit rate 3% among 1,300; shares compounds with VIM-2 inhibitor; Purified TEM-1, nitrocefin hydrolysis, epi-absorbance fluorescence;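 active = inhibition above that campaign's mean inhibition plus 3 SD, cut at about 0.46% in these data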;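 also: 0% = TEM-1 with DMSO and 100% = TEM-1 with 100 µM potassium clavulanate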
Target sequence (P62593 whole entry, looked up): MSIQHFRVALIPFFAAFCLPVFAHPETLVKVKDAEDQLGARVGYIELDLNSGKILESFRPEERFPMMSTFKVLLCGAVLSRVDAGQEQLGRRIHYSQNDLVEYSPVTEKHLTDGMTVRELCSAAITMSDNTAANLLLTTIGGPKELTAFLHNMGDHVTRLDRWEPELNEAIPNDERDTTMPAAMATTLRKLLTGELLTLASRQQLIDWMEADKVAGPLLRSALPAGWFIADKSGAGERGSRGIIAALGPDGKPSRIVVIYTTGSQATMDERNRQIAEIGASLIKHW
VIM-2 confirm 2 – VIM-2 metallo-beta-lactamase inhibitors, confirmation, biochemical, epi-absorbance, hits shared with IMP-1 screen | inhibition, % at 5.6 µM | purified VIM-2, nitrocefin hydrolysis | hit rate 96% among 1,300 | shares compounds with VIM-2 inhibitor;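 active = inhibition of the VIM-2 beta-lactamase enzyme above about 11% from the earlier first-round screen, limit read from the data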;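 also: 0% = VIM-2 with DMSO and 100% = buffer wells without enzyme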
* marks the source's active call; other numbers are inactive results; x = no result given.

SMILES | PHOSPHO1 inh | PvdQ inh | Yeast superoxide | VIM-2 inhibitor | IMP-1 inh-1 | IMP-1 inh-2 | VIM-2 FRET ctr | TEM-1 inh | VIM-2 confirm 2
CCOCCCNC(=O)c1cc2c(=O)n3cccc(C)c3nc2s1 | 32 | -11 | 107 | 16* | -3 | -3 | -6 | -7 | 31*
Cc1cc(C)c(NC(=O)CN(C)C(C)C(=O)N2CCc3ccccc32)c(C)c1 (configuration not stated) | x | -3 | 100 | x | x | x | x | x | x
CCOC(=O)C1=CNS(=O)(=O)NC1CCc1ccccc1 (configuration not stated) | x | 14 | 100 | x | x | x | x | x | x
Cc1cc(=O)oc2c(C)c(OCC(=O)NCCCn3ccnc3)ccc12 | 27 | -8 | 94 | 19* | -3 | -3 | -6 | -8 | 35*
Cn1nc(-c2ccc(NCCO)c([N+](=O)[O-])c2)c2ccccc2c1=O | 18 | 9 | 111 | 16* | -3 | -4 | 3 | -8 | 45*
CCN(CC)CCNC(=O)c1cn(CC)c2cc(N3CCN(C)CC3)c(F)cc2c1=O | x | 8 | 98 | 12* | 1 | -2 | 0 | -3 | 27*
CC(C)NC(=NCc1ccc(Cl)cc1Cl)Nc1ccccc1 | 31 | -21 | 91 | -3 | -4 | x | x | x | x
Cc1cc(OCCN2CCC(Cc3ccccc3)CC2)ccc1[N+](=O)[O-] | x | 1 | 92 | -1 | 0 | x | x | x | x
CCC1Oc2ccc(C)cc2N(CC(=O)NCC2CCCO2)C1=O (configuration not stated) | 22 | -9 | 111 | -2 | -1 | x | x | x | x
O=C1C2CC=C(Cl)CC2C(=O)N1CCc1c[nH]c2ccccc12 (configuration not stated) | -14 | -5 | 104 | 0 | -1 | x | x | x | x
CNC(=O)c1cc2c(=O)n3cccc(C)c3nc2n(C(C)C)c1=N | 25 | -33 | 103 | 12* | 1 | -3 | -92 | -6 | 26*
CCCCN(CC)CCNC(=O)c1cc2c(=O)n(CC)c3ccccc3c2s1 | 16 | 3 | 106 | 14* | -2 | -3 | -4 | -5 | 19*
CCN(CC)c1nc(-c2ccc(C(=O)NN)cc2)nc(-c2ccc(C(=O)NN)cc2)n1 | 27 | 11 | 106 | 75* | -3 | -3 | 4 | -6 | 85*
CCCn1c(SCC(=O)NC2CCCCC2)nnc1C1CC1 | -45 | -6 | 126 | 4 | 0 | x | x | x | x
Cc1c(OCC(=O)NCCN2CCOCC2)ccc2c1oc(=O)c1ccccc12 | -9 | -18 | 118 | 28* | -2 | -2 | 1 | -13 | 38*
CCCn1c(C(C)C)n[nH]c1=S | 32 | 5 | 76 | 26* | -3 | -4 | 54* | -7 | 35*
O=C1c2ccccc2C(=O)N1c1ccc(Cl)cc1 | -11 | x | 98 | -6 | -4 | x | x | x | x
CN1CCN(c2nc(-c3ccccc3Cl)nc3ccccc23)CC1 | 27 | -9 | 106 | -1 | -3 | x | x | x | x
COc1cc(OC)cc(C(=O)NNC(=O)c2ccc3c(c2)OCCO3)c1 | x | -12 | 94 | x | x | x | x | x | x
NC(=S)NNc1cccc2cccnc12 | 29 | 7 | 85 | 18* | -3 | -5 | -15 | -10 | 15*
COC(OC)C1(C)C(C#N)=C(N)Oc2c1c(=O)oc1ccccc21 (configuration not stated) | x | 9 | 122 | -1 | -2 | x | x | x | x
Cc1nc(NCCCN2CCOCC2)c2oc3ccccc3c2n1 | -10 | -13 | 105 | 29* | -2 | -4 | 4 | -9 | 35*
NC(=O)CSc1ncc(-c2ccc([N+](=O)[O-])cc2)[nH]1 | -29 | -7 | 96 | -1 | -1 | x | x | x | x
CC1CCN(CC(=O)n2c3c(c4ccccc42)CCCC3)CC1 | -1 | 11 | 96 | 18* | 0 | -3 | 9 | -6 | 6
COc1ccc(-c2coc3c(C)c4oc(=O)c(CC(=O)O)c(C)c4cc23)cc1 | 5 | -8 | x | 16* | 2 | 2 | -3 | -10 | 22*
SMILES | PHOSPHO1 inh | PvdQ inh | Yeast superoxide | VIM-2 inhibitor | IMP-1 inh-1 | IMP-1 inh-2 | VIM-2 FRET ctr | TEM-1 inh | VIM-2 confirm 2
CCS(=O)(=O)N1CCN(Cc2ccncc2)CC1 | 12 | -10 | 105 | -4 | -3 | x | x | x | x
CNC[C@H](CC1CCCCC1)NC[C@H](CO)NCCc1cccc(C(F)(F)F)c1 | 20 | 0 | 95 | 21* | -1 | -3 | -5 | -6 | 30*
O=C(NNC(=S)NC(=O)c1cccs1)c1ccc(O)cc1 | -21 | -6 | 100 | -3 | -3 | x | x | x | x
CCOc1ccc(S(=O)(=O)N2CCN(C(=O)C3CCC3)CC2)cc1 | x | -4 | 112 | x | x | x | x | x | x
CC(=C/c1ccccc1)/C=N/n1c(C)n[nH]c1=S | -67 | -11 | 100 | 33* | -2 | -2 | 61* | -8 | 42*
COc1ccc(/C(C)=N/NC(=O)CNC(=O)/C=C\c2ccccc2OC)c(OC)c1 | 22 | -6 | 108 | -3 | -4 | x | x | x | x
O=C(O)Cn1cccc1C(=O)c1ccccc1 | -5 | -9 | 98 | 33* | -3 | -2 | 49* | -4 | 30*
Cc1cc(OCC(=O)NC2CC(C)(C)NC(C)(C)C2)c2c(C)c(C)c(=O)oc2c1 | 18 | 2 | 85 | 14* | 1 | -4 | 2 | -7 | 18*
CNC(=O)c1c(NC(=O)c2ccc(S(=O)(=O)N3CCCCC3)cc2)sc2c1CCN(C(C)C)C2 | 23 | 3 | 99 | 0 | 0 | x | x | x | x
COC(=O)c1oc2nc(C)cc(C)c2c1N | 38 | -8 | 102 | 15* | 4 | -3 | 0 | -6 | 14*
COc1cccc(/C=C2/Sc3ccc(C(=O)NCCCN4CCCC4)cc3NC2=O)c1 | 43 | -12 | 90 | 16* | 0 | -2 | 43* | -5 | 28*
COc1ccc(-n2nnnc2SCC(=O)c2ccc(O)c(O)c2)cc1 | 34 | -10 | 78 | 7 | -3 | x | x | x | x
